Data from ChEMBL document CHEMBL3853327 (J Med Chem, 2016).

Columns and labels:
[1] = target: Human immunodeficiency virus type 1 reverse transcriptase (Human immunodeficiency virus 1, UniProt Q72547, K103N/Y181C); test: Inhibition of recombinant HIV1 reverse transcriptase K103N/Y181C double mutant using DIG-dUTP/biotin-dUTP/dTTP assessed as suppression of biotin-dUTP incorporation after 1 hr by ELISA
[2] = Selectivity index, ratio of CC50 for human mock-infected MT4 cells to EC50 for HIV1 3B harboring reverse transcriptase F227L/V106A double mutant infected in human MT4 cells; type: toxicity, cell-based; conditions: MT4 cells (mock-infected for CC50, HIV-1 infected for EC50)
Outline: (§1)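 Selectivity index is CC50/EC50. CC50 is the concentration that reduces OD540 of mock-infected MT-4 cells by 50% in the 5-day MTT assay. EC50 is the 50% protection from virus-induced cytopathicity, measured in parallel on infected wells.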

[3] = Selectivity index, ratio of CC50 for human mock-infected MT4 cells to EC50 for HIV1 3B harboring reverse transcriptase L100I mutant infected in human MT4 cells; type: toxicity, cell-based; conditions: MT4 cells (mock-infected for CC50, HIV-1 infected for EC50); outline: as §1
[4] = Inhibition of recombinant wild type HIV1 reverse transcriptase using DIG-dUTP/biotin-dUTP/dTTP assessed as suppression of biotin-dUTP incorporation after 1 hr by ELISA; parameters: species or system Human immunodeficiency virus 1
Outline: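 Recombinant WT HIV-1 RT in a Roche colorimetric kit: template plus DIG-dUTP, biotin-dUTP and dTTP, ±inhibitor, 1 h at 37 °C. Product captured on streptavidin plate 1 h at 37 °C, anti-DIG-POD 1 h at 37 °C, ABTS developed at 25 °C, read at OD405. IC50 is the concentration inhibiting biotin-dUTP incorporation by 50%.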

[5] = Selectivity index, ratio of CC50 for human mock-infected MT4 cells to EC50 for HIV1 RES056 harboring reverse transcriptase K103N/Y181C double mutant infected in human MT4 cells; type: toxicity, cell-based; conditions: MT4 cells (mock-infected for CC50, HIV-1 infected for EC50); outline: as §1
[6] = tested on: Human immunodeficiency virus 1; test: Antiviral activity against wild type HIV1 3B harboring reverse transcriptase infected in human MT4 cells assessed as protection against virus induced cytotoxicity after 5 days by MTT assay; type: functional, cell-based; conditions: Human immunodeficiency virus 1, 3B, MT4, 120 h
Outline: (§2)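 MTT cytopathicity assay in MT-4 cells (6 × 10^5 cells/mL). Compounds serially diluted 5-fold in triplicate wells, run in parallel on infected and mock-infected cells. Virus added at 100−300 CCID50 per well. Viability read spectrophotometrically at 540 and 690 nm after 5 days, using the median OD of three wells.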

[7] = Selectivity index, ratio of CC50 for human mock-infected MT4 cells to EC50 for HIV1 3B harboring reverse transcriptase Y188L mutant infected in human MT4 cells; type: toxicity, cell-based; conditions: MT4 cells (mock-infected for CC50, HIV-1 infected for EC50); outline: as §1
[8] = tested on: Human immunodeficiency virus 1; test: Fold resistance, ratio of IC50 for recombinant HIV1 reverse transcriptase K103N/Y181C double mutant to IC50 for wild type HIV1 reverse transcriptase
Outline: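 Ratio of mutant to WT IC50. Recombinant WT and K103N/Y181C RT were assayed with a kit: template plus DIG-dUTP, biotin-dUTP and dTTP, with or without inhibitor, 1 h at 37 °C. Product was captured on streptavidin, detected with anti-DIG-POD and ABTS, and read at 405 nm. IC50 is the concentration inhibiting biotin-dUTP incorporation by 50%.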

[9] = Cytotoxicity against human mock-infected MT4 cells assessed as reduction in cell viability after 5 days by MTT assay; type: toxicity, cell-based
Outline: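 Mock-infected MT-4 cells (6 × 10^5 cells/mL at seeding) with serial 5-fold compound dilutions in triplicate wells. Viability read by MTT after 5 days, absorbance at 540 and 690 nm, median OD of three wells. CC50 is the concentration reducing OD540 of mock-infected cells by 50%.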

[10] = tested on: Human immunodeficiency virus 1; test: Antiviral activity against HIV1 3B harboring reverse transcriptase Y181C mutant infected in human MT4 cells assessed as protection against virus induced cytotoxicity after 5 days by MTT assay; type: functional, cell-based; conditions: Human immunodeficiency virus 1, 3B, MT4, 120 h; outline: as §2
[11] = Selectivity index, ratio of CC50 for human mock-infected MT4 cells to EC50 for HIV1 3B harboring reverse transcriptase Y181C mutant infected in human MT4 cells; type: toxicity, cell-based; conditions: MT4 cells (mock-infected for CC50, HIV-1 infected for EC50); outline: as §1
[12] = tested on: Human immunodeficiency virus 1; test: Antiviral activity against HIV1 3B harboring reverse transcriptase E138K mutant infected in human MT4 cells assessed as protection against virus induced cytotoxicity after 5 days by MTT assay; type: functional, cell-based; conditions: Human immunodeficiency virus 1, 3B, MT4, 120 h
Outline: as §2, with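 “wells. EC50 is the concentration giving 50% protection from viral cytopathogenicity.” for “wells.”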

[13] = Antiviral activity against HIV2 ROD harboring reverse transcriptase infected in human MT4 cells assessed as protection against virus induced cytotoxicity after 5 days by MTT assay; type: functional, cell-based, Human immunodeficiency virus type 2 (ISOLATE ROD); conditions: Human immunodeficiency virus 2, MT4, 120 h
Outline: as §2, with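 “wells. EC50 is the concentration giving 50% protection from viral cytopathogenicity.” for “wells.”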

[14] = tested on: Human immunodeficiency virus 1; test: Antiviral activity against HIV1 3B harboring reverse transcriptase Y188L mutant infected in human MT4 cells assessed as protection against virus induced cytotoxicity after 5 days by MTT assay; type: functional, cell-based; conditions: Human immunodeficiency virus 1, 3B, MT4, 120 h
Outline: as §2, with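 “wells. EC50 is the concentration giving 50% protection from viral cytopathogenicity.” for “wells.”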

[15] = Selectivity index, ratio of CC50 for human mock-infected MT4 cells to EC50 for HIV1 3B harboring reverse transcriptase K103N mutant infected in human MT4 cells; type: toxicity, cell-based; conditions: MT4 cells (mock-infected for CC50, HIV-1 infected for EC50); outline: as §1
[16] = tested on: Human immunodeficiency virus 1; test: Antiviral activity against HIV1 3B harboring reverse transcriptase L100I mutant infected in human MT4 cells assessed as protection against virus induced cytotoxicity after 5 days by MTT assay; type: functional, cell-based; conditions: Human immunodeficiency virus 1, 3B, MT4, 120 h
Outline: as §2, with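 “wells. EC50 is the concentration giving 50% protection from viral cytopathogenicity.” for “wells.”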

[17] = tested on: Human immunodeficiency virus 1; test: Antiviral activity against HIV1 3B harboring reverse transcriptase K103N mutant infected in human MT4 cells assessed as protection against virus induced cytotoxicity after 5 days by MTT assay; type: functional, cell-based; conditions: Human immunodeficiency virus 1, 3B, MT4, 120 h
Outline: as §2, with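 “wells. EC50 is the concentration giving 50% protection from viral cytopathogenicity.” for “wells.”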

[18] = Selectivity index, ratio of CC50 for human mock-infected MT4 cells to EC50 for wild type HIV1 3B harboring reverse transcriptase infected in human MT4 cells; type: toxicity, cell-based; conditions: MT4 cells (mock-infected for CC50, HIV-1 infected for EC50); outline: as §1
[19] = Selectivity index, ratio of CC50 for human mock-infected MT4 cells to EC50 for HIV1 3B harboring reverse transcriptase E138K mutant infected in human MT4 cells; type: toxicity, cell-based; conditions: MT4 cells (mock-infected for CC50, HIV-1 infected for EC50); outline: as §1
[20] = tested on: Human immunodeficiency virus 1; test: Antiviral activity against HIV1 3B harboring reverse transcriptase F227L/V106A double mutant infected in human MT4 cells assessed as protection against virus induced cytotoxicity after 5 days by MTT assay; type: functional, cell-based; conditions: Human immunodeficiency virus 1, 3B, MT4, 120 h
Outline: as §2, with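 “wells. EC50 is the concentration giving 50% protection from viral cytopathogenicity.” for “wells.”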

[21] = tested on: Human immunodeficiency virus 1; test: Antiviral activity against HIV1 RES056 harboring reverse transcriptase K103N/Y181C double mutant infected in human MT4 cells assessed as protection against virus induced cytotoxicity after 5 days by MTT assay; type: functional, cell-based; conditions: Human immunodeficiency virus 1, RES056, MT4, 120 h; outline: as §2

Structure (SMILES) | IC50 [1] [nM] | selectivity ratio [2] | selectivity ratio [3] | IC50 [4] [nM] | selectivity ratio [5] | EC50 [6] [nM] | selectivity ratio [7] | Ratio IC50 [8] | CC50 at 120 h [9] [nM] | EC50 [10] [nM] | selectivity ratio [11] | EC50 [12] [nM] | EC50 [13] [nM] | EC50 [14] [nM] | selectivity ratio [15] | EC50 [16] [nM] | EC50 [17] [nM] | selectivity ratio [18] | selectivity ratio [19] | EC50 [20] [nM] | also measured
Cc1cc(C)c(Oc2nc(NC3CCN(Cc4cccc(F)c4)CC3)nc3ccsc23)c(C)c1 | 40400 | 8 | 16 | 790 | 3 | 39.1 | 41 | 51.2 | 24600 | 252 | 98 | 172 | > 24600 | 599 | 165 | 1530 | 149 | 628 | 143 | 3120 | –
Cc1cn([C@H]2C[C@H](N=[N+]=[N-])[C@@H](CO)O2)c(=O)[nH]c1=O [ZIDOVUDINE] | – | > 1560 | > 1990 | – | > 9150 | 5.8 | > 1180 | – | > 93600 | 6.7 | > 1120 | 7.3 | 6.6 | 6.3 | > 1430 | 3.8 | 5.2 | > 13100 | > 1030 | – | EC50 [21]: 10 nM
Cc1cc(C)c(Oc2nc(NC3CCN(Cc4ccc(S(C)(=O)=O)cc4)CC3)nc3ccsc23)c(C)c1 | 2500 | 81 | 143 | 650 | 12 | 5.7 | 106 | 3.84 | 3420 | 28.9 | 118 | 18.2 | > 3420 | 32.2 | 548 | 23.9 | 6.2 | 595 | 187 | 23.9 | –
Cc1cc(C#N)cc(C)c1Oc1nc(NC2CCN(Cc3ccc(F)cc3)CC2)nc2ccsc12 | 2570 | 198 | 1550 | 810 | 131 | 7.5 | 3140 | 3.17 | 141000 | 37.8 | 3740 | 34.4 | ≥ 141000 | 44.8 | 16200 | 90.9 | 8.7 | 18700 | 4100 | 712 | –
Cc1cc(C#N)cc(C)c1Oc1nc(NC2CCN(Cc3ccncc3)CC2)nc2ccsc12 | 3740 | 159 | 253 | 1300 | 32 | 10.3 | 373 | 2.87 | 20600 | 42.7 | 483 | 42.2 | > 20600 | 55.3 | 2090 | 81.6 | 9.9 | 2000 | 489 | 130 | –
Cc1ccnc2c1NC(=O)c1cccnc1N2C1CC1 [NEVIRAPINE] | – | – | – | 2320 | – | – | – | – | > 15000 | 15000 | – | 271 | – | > 15000 | – | 2110 | 5390 | – | – | > 15000 | EC50 [21]: ≥ 7590 nM
Cc1cc(C#N)cc(C)c1Oc1nc(NC2CCN(Cc3ccc(S(C)(=O)=O)cc3)CC2)nc2ccsc12 | 2830 | 507 | 306 | 1510 | 50 | 22.1 | 543 | 1.87 | 22300 | 36 | 622 | 39 | > 22300 | 41 | 1800 | 73 | 12 | 1000 | 566 | 44 | –
COC(=O)c1ccc(CN2CCC(Nc3nc(Oc4c(C)cc(C)cc4C)c4sccc4n3)CC2)cc1 | 12300 | 13 | 38 | 1240 | 5 | 15.4 | 102 | 9.92 | 24900 | 161 | 154 | 39.5 | > 24900 | 243 | 263 | 650 | 94.6 | 1610 | 629 | 1850 | –
Cc1cc(C)c(Oc2nc(NC3CCN(Cc4ccc(F)cc4F)CC3)nc3ccsc23)c(C)c1 | 46400 | 2 | 11 | 1600 | < 1 | 36.8 | 18 | 30 | 14000 | 660 | 21 | 174 | > 14000 | 787 | 86 | 1240 | 163 | 380 | 80 | 6610 | –
Cc1cc(C#N)cc(C)c1Oc1nc(NC2CCN(Cc3ccccc3F)CC2)nc2ccsc12 | – | – | – | – | 8 | 8.23 | – | – | 189000 | – | – | – | > 189000 | – | – | – | – | 23000 | – | – | EC50 [21]: 24200 nM
Cc1cc(C#N)cc(C)c1Oc1nc(NC2CCN(Cc3ccccc3C#N)CC2)nc2ccsc12 | – | – | – | – | 7 | 5.71 | – | – | 5790 | – | – | – | > 5780 | – | – | – | – | 1010 | – | – | EC50 [21]: 810 nM
Cc1cc(C#N)cc(C)c1Oc1nc(NC2CCN(Cc3ccc(C#N)cc3)CC2)nc2ccsc12 | – | – | – | – | 12 | 5.86 | – | – | 5360 | – | – | – | > 5370 | – | – | – | – | 914 | – | – | EC50 [21]: 440 nM
Cc1cc(C#N)cc(C)c1Oc1nc(NC2CCN(Cc3cccc(C#N)c3)CC2)nc2ccsc12 | – | – | – | – | 13 | 4.14 | – | – | 4520 | – | – | – | > 4530 | – | – | – | – | 1090 | – | – | EC50 [21]: 360 nM
